PMC6239893 (Nature chemical biology, 2018)

Key:
[1] = tested on: ai5γ intron with short exons (SE RNA); experiment: Radioanalytic self-splicing assay; assay type: biochemical, S. cerevisiae; conditions: relative to lead compound; IC50 and Ki assays
Summary of the method: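 Internally ³²P-labelled ai5γ precursor with short exons (2 nM) self-spliced at 30 °C with a range of test compound concentrations. Buffer was 50 mM MOPS pH 7.5, 8 mM MgCl₂, 100 mM KCl. First-order splicing rates were fitted to k_obs = k_max/(1+[I]/K_i) to give K_i. Each determination was repeated 2–4 times; mean ± s.e.m.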

[2] = tested on: COX1 aI5γ group II intron; experiment: Analysis of splicing in S. cerevisiae by qRT-PCR; assay type: cell-based; conditions: S. cerevisiae in YPGE, 4 h; 19 64 μg/mL, 18 32 μg/mL, 12 32 μg/mL, 3 64 μg/mL
[3] = tested on: ai5γ group II intron (D135 ribozyme); experiment: Fluorescent D135 ribozyme cleavage assay; assay type: biochemical, S. cerevisiae; conditions: compared with the parental molecule 7
[4] = tested on: S. cerevisiae wild-type (NP40–36a) and intronless (XPM46) strains; experiment: S. cerevisiae growth assays, wild-type vs mtDNA intronless strain; assay type: cell-based; conditions: YPGE medium, 64 or 128 μg/mL
Summary of the method: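 Wild-type NP40–36a and mtDNA intronless XPM46 strains were grown overnight with shaking to mid-log phase in YPGE at 30 °C. Equal cell numbers were serially diluted 1:5 and plated on YPD or YPGE. Plates held DMSO or test compound at 64 or 128 µg/mL final. Plates grew at 30 °C for 1 day (YPD), 2 days (YPGE with DMSO) or 18 days (YPGE with compound). Done twice.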

Compound | In vitro inhibitory activity in SAR (in words) [1] | Splicing of COX1 aI5γ group II intron in vivo (unspliced precursor, qRT-PCR) [2] | also measured
O=C1/C(=C/c2ccc(O)c(O)c2)Oc2cc(O)cc(O)c21 [Compound 2] | inactivated | – | –
O=C1/C(=C/c2cc(O)cc(O)c2)Oc2cc(O)cc(O)c21 [Compound 3] | – | inactive | –
O=C(c1cc(O)c(O)c(O)c1)c1cc2ccccc2o1 [Compound 9] | – | – | Increase in in vitro potency [3]: 2 fold
COc1ccc(CNC(=O)c2cc(O)c(O)c(O)c2)cc1OC [Compound 10] | substantial loss of activity | – | –
CCCCNS(=O)(=O)c1ccc(-c2ccc(-c3nc(-c4cc(O)c(O)c(O)c4)cs3)cc2)cc1 [Compound 11] | substantial loss of activity | – | –
Cc1ccncc1-c1ccc2oc(C(=O)c3cc(O)c(O)c(O)c3)cc2c1 [Compound 12] | – | inhibit splicing | –
CC(=O)c1ccc(-c2ccc3oc(C(=O)c4cc(O)c(O)c(O)c4)cc3c2)cc1 [Compound 18] | – | inhibit splicing | Growth of intronless strain versus wild-type strain in presence of compound [4]: much more resistant
